Measured values taken from ChEMBL document CHEMBL5625173, “Antimycobacterial pyridine carboxamides: From design to in vivo activity” (Eur J Med Chem, 2023).
Values after ≈ are worked out from the molar mass of the structure shown. Active and inactive are the calls of the source. The calls are words filed in the database; no cut-off is given here.

What was measured:
[1] = tested on: Mycobacterium tuberculosis; experiment: Antimycobacterial activity against Mycobacterium tuberculosis H37Rv by alamar blue staining based microplate analysis; format: functional
Method in brief: (§1)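 Microplate Alamar Blue assay. MIC values read at pH 6.6 (neutral). One acidic-pH test at pH 5.6 is footnoted separately.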

[2] = tested on: Mycobacterium tuberculosis; experiment: Antimycobacterial activity against Mycobacterium tuberculosis H37Ra by alamar blue staining based microplate analysis; format: functional; method in brief: as §1
Mycobacterium kansasii = experiment: Antimycobacterial activity against Mycobacterium kansasii by alamar blue staining based microplate analysis; format: functional
Method in brief: (§2)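 Microplate Alamar Blue assay, one of six mycobacterial strains tested (Mtb H37Rv, Mtb H37Ra, M. kansasii, M. avium, M. smegmatis, M. aurum); value reported as MIC.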

Mycobacterium avium = experiment: Antimycobacterial activity against Mycobacterium avium by alamar blue staining based microplate analysis; format: functional; method in brief: as §1
[3] = tested on: Mycolicibacterium smegmatis; experiment: Antimycobacterial activity against Mycobacterium smegmatis by alamar blue staining based microplate analysis; format: functional; method in brief: as §2
Mycolicibacterium aurum = experiment: Antimycobacterial activity against Mycobacterium aurum by alamar blue staining based microplate analysis; format: functional; method in brief: as §2
[4] = Cytotoxicity against human HepG2 cells assessed as inhibition of cell viability; format: toxicity, cell-based
[5] = Selectivity index, ratio of IC50 for cytotoxicity against human HepG2 cells to MIC for antimycobacterial activity against Mycobacterium tuberculosis H37Rv; format: toxicity, cell-based; conditions: read-out: Selectivity Index
[6] = tested on: Mycobacterium tuberculosis; experiment: Antimycobacterial activity against Mycobacterium tuberculosis H37Rv infected in mouse assessed as reduction in colony formation in lungs at 50 mg/kg administered for 28 days; format: functional, organism-based; conditions: time 28.0 day
Method in brief: (§3)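 Mice infected intranasally with Mtb H37Rv; infection allowed to develop four weeks. Then dosed for 28 days with sodium salt forms as water solution by gastric tube. Lung and spleen CFU determined and compared with untreated control group.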

[7] = tested on: Mycobacterium tuberculosis; experiment: Antimycobacterial activity against Mycobacterium tuberculosis H37Rv infected in mouse assessed as reduction in colony formation in spleen at 50 mg/kg administered for 28 days; format: functional, organism-based; conditions: time 28.0 day; method in brief: as §3

Compound	MIC [1]	MIC [2]	MIC (Mycobacterium kansasii)	MIC (Mycobacterium avium)	MIC [3]	MIC (Mycolicibacterium aurum)	IC50 [4]	selectivity ratio [5]	Activity [6]	Activity [7]
O=C(Nc1ccc(C(=O)O)c(O)c1)c1ccccn1	1.56 µg/mL (≈ 6.04 µM)	250 µg/mL (≈ 968 µM)	50 µg/mL (≈ 194 µM)	> 100 µg/mL	15.6 µg/mL (≈ 60.5 µM)	62.5 µg/mL (≈ 242 µM)	> 1000 µM	166	–	–
O=C(Nc1ccc(C(=O)O)c(O)c1)c1ccc(Cl)nc1	1.56 µg/mL (≈ 5.33 µM)	125 µg/mL (≈ 427 µM)	12.5 µg/mL (≈ 42.7 µM)	100 µg/mL (≈ 342 µM)	≥ 250 µg/mL	≥ 250 µg/mL	> 1000 µM	188	inactive	Active
Cc1cc(C(=O)Nc2cncc(Cl)n2)ccn1	> 100 µg/mL	≥ 500 µg/mL	> 100 µg/mL	> 100 µg/mL	≥ 500 µg/mL	250 µg/mL (≈ 1010 µM)	> 1000 µM	–	–	–
O=C(Nc1ccc(C(=O)O)c(O)c1)c1cccc(C(F)(F)F)n1	3.13 µg/mL (≈ 9.59 µM)	31.2 µg/mL (≈ 95.8 µM)	12.5 µg/mL (≈ 38.3 µM)	12.5 µg/mL (≈ 38.3 µM)	250 µg/mL (≈ 766 µM)	62.5 µg/mL (≈ 192 µM)	> 163 µM	34.1	–	–
Nc1ccc(C(=O)O)cc1 [AMINOBENZOIC ACID]	> 100 µg/mL	250 µg/mL (≈ 1820 µM)	> 100 µg/mL	> 100 µg/mL	≥ 500 µg/mL	250 µg/mL (≈ 1820 µM)	> 1000 µM	–	–	–
O=C(Nc1cncc(Cl)n1)c1ccc2ccccc2n1	> 25 µg/mL	≥ 125 µg/mL	> 25 µg/mL	> 25 µg/mL	≥ 125 µg/mL	≥ 125 µg/mL	> 25 µM	–	–	–
Cc1cc(C(=O)Nc2ccc(C(=O)O)c(O)c2)cc(Cl)n1	50 µg/mL (≈ 163 µM)	250 µg/mL (≈ 815 µM)	> 100 µg/mL	> 100 µg/mL	≥ 500 µg/mL	≥ 500 µg/mL	> 1000 µM	–	–	–
O=C(Nc1cncc(Cl)n1)c1ccc(Cl)nc1	100 µg/mL (≈ 372 µM)	≥ 500 µg/mL	> 100 µg/mL	> 100 µg/mL	≥ 500 µg/mL	≥ 500 µg/mL	> 500 µM	–	–	–
O=C(Nc1cnccn1)c1cccc(Cl)n1	> 100 µg/mL	≥ 500 µg/mL	50 µg/mL (≈ 213 µM)	> 100 µg/mL	≥ 500 µg/mL	≥ 500 µg/mL	> 250 µM	–	–	–
O=C(Nc1cnccn1)c1ccccn1	> 100 µg/mL	250 µg/mL (≈ 1250 µM)	> 100 µg/mL	> 100 µg/mL	≥ 500 µg/mL	≥ 500 µg/mL	> 1000 µM	–	–	–
NNC(=O)c1ccncc1 [ISONIAZID]	0.2 µg/mL (≈ 1.46 µM)	0.25 µg/mL (≈ 1.82 µM)	12.5 µg/mL (≈ 91.1 µM)	12.5 µg/mL (≈ 91.1 µM)	15.6 µg/mL (≈ 114 µM)	3.91 µg/mL (≈ 28.5 µM)	> 1000 µM	–	–	–
O=C(O)c1ccc(NC(=O)c2ccc(Cl)nc2)cc1	> 100 µg/mL	62.5 µg/mL (≈ 226 µM)	> 100 µg/mL	> 100 µg/mL	≥ 500 µg/mL	250 µg/mL (≈ 904 µM)	> 250 µM	–	–	–
COc1ccnc(C(=O)Nc2cncc(Cl)n2)c1	> 100 µg/mL	≥ 500 µg/mL	> 100 µg/mL	> 100 µg/mL	≥ 500 µg/mL	250 µg/mL (≈ 945 µM)	> 500 µM	–	–	–
O=C(O)c1ccc(NC(=O)c2cccc(C(F)(F)F)n2)cc1	50 µg/mL (≈ 161 µM)	62.5 µg/mL (≈ 201 µM)	50 µg/mL (≈ 161 µM)	> 100 µg/mL	≥ 500 µg/mL	62.5 µg/mL (≈ 201 µM)	> 248 µM	–	–	–
O=C(O)c1ccc(NC(=O)c2cccc(Cl)n2)cc1	> 100 µg/mL	62.5 µg/mL (≈ 226 µM)	> 100 µg/mL	> 100 µg/mL	≥ 500 µg/mL	250 µg/mL (≈ 904 µM)	> 250 µM	–	–	–
O=C(O)c1ccc(NC(=O)c2ccc3ccccc3n2)cc1	25 µg/mL (≈ 85.5 µM)	31.2 µg/mL (≈ 107 µM)	25 µg/mL (≈ 85.5 µM)	25 µg/mL (≈ 85.5 µM)	≥ 500 µg/mL	62.5 µg/mL (≈ 214 µM)	> 50 µM	> 0.6	–	–
Cc1cc(C(=O)Nc2ccc(C(=O)O)c(O)c2)cc(O)n1	6.25 µg/mL (≈ 21.7 µM)	≥ 500 µg/mL	> 100 µg/mL	> 100 µg/mL	≥ 500 µg/mL	≥ 500 µg/mL	> 1000 µM	46.1	–	–
